Data taken from ChEMBL document CHEMBL1240394, “Antibacterial activity of N-pentylpantothenamide is due to inhibition of coenzyme a synthesis” (2010).
The source made the active and inactive calls. The calls are words filed in the database; no cut-off is given here.

Assays:
Escherichia coli [1] = assay: Antibacterial activity against acpH null mutant containing Escherichia coli JT6 transformed with pJT5 expressing AcpH assessed as microbial growth inhibition; type: functional, organism-based
Escherichia coli [2] = assay: Antibacterial activity against Escherichia coli JT6 assessed as microbial growth inhibition
Escherichia coli [3] = assay: Inhibition of coenzyme A synthesis in acpH null mutant containing Escherichia coli JT6 transformed with pBAD24 plasmid expressing CoaD gene assessed as decrease in acetyl CoA level at 100 ug/ml after 90 mins by HPLC relative to untreated control; type: functional, organism-based
Escherichia coli [4] = assay: Inhibition of coenzyme A synthesis in acpH null mutant containing Escherichia coli JT6 transformed with pBAD24 plasmid expressing CoaBC gene assessed as decrease in acetyl CoA level at 100 ug/ml after 90 mins by HPLC relative to untreated control; type: functional, organism-based
Escherichia coli [5] = assay: Inhibition of coenzyme A synthesis in acpH null mutant containing Escherichia coli JT6 transformed with pBAD24 plasmid expressing CoaA gene assessed as decrease in acetyl CoA level at 100 ug/ml after 90 mins by HPLC relative to untreated control; type: functional, organism-based
Escherichia coli [6] = assay: Inhibition of coenzyme A synthesis in Escherichia coli JT7 carrying panD deletion assessed as decrease in acetyl CoA level at 100 ug/ml after 90 mins by HPLC relative to untreated control; type: functional
In short: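 The culture was split, one half given 100 μg/ml N5-Pan, and both incubated a further 90 min. CoA pools were extracted and analysed by reverse-phase C18 HPLC with internal standards.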

Escherichia coli [7] = assay: Induction of holo-ACP accumulation in Escherichia coli JT6 pJT5 plasmid expressing AcpH at 100 ug/ml after 3 hrs by Western blotting; type: functional, organism-based
In short: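 JT6 cells carrying pJT5 (AcpH under arabinose control), with empty pBAD322 as the vector control, treated with 100 μg/ml N5-Pan. At 3 h, crude cell extracts were run on conformationally sensitive gel electrophoresis. Proteins were electroblotted and probed by Western blot with anti-ACP antibody.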

Escherichia coli [8] = assay: Induction of ethyldethia-ACP accumulation in Escherichia coli JT6 at 200 ug/ml by gel electrophoresis; type: functional, organism-based
In short: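 Exponentially growing E. coli JT6 (UB1005 tolC::Tn10, lacking the outer membrane efflux exit duct) in M9 minimal medium with 0.4% glycerol and 0.1% vitamin-free Casamino Acids. Culture supplemented with 200 μg/ml N5-Pan. ACP species resolved by conformationally sensitive gel electrophoresis.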

Escherichia coli [9] = assay: Inhibition of coenzyme A synthesis in acpH null mutant containing Escherichia coli JT6 transformed with pBAD24 plasmid expressing CoaE gene assessed as decrease in acetyl CoA level at 100 ug/ml after 90 mins by HPLC relative to untreated control; type: functional, organism-based
Escherichia coli [10] = assay: Antibacterial activity against Escherichia coli JT13 deficient in acpH gene assessed as microbial growth inhibition

## CCCCCNC(=O)CCNC(=O)[C@H](O)C(C)(C)CO
Escherichia coli [1]
  growth inhibition (GI): inactive
Escherichia coli [2]
  growth inhibition (GI): Active
Escherichia coli [3]
  inhibition: Active
Escherichia coli [4]
  inhibition: Active
Escherichia coli [5]
  inhibition: Active
Escherichia coli [6]
  fold change (FC): >10
Escherichia coli [7]
  Activity: Active
Escherichia coli [8]
  Activity: Active
Escherichia coli [9]
  inhibition: Active
Escherichia coli [10]
  growth inhibition (GI): Active
